16 compounds from ChEMBL document CHEMBL1134274, “Discovery of a series of nonpeptide small molecules that inhibit the binding of insulin-like growth factor (IGF) to IGF-binding proteins” (J Med Chem, 2001) can be followed below.

Experiment [1] has as its target Insulin-like growth factor-binding protein 3 (Homo sapiens, UniProt P17936). Briefly: Inhibitory activity against Insulin-like growth factor binding protein 3. The method, boiled down: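 IGFBP-3 purified from human plasma (0.5 pmol, 2.5 nM added) incubated 2 h at room temperature with [125I]hIGF-I (30,000 cpm) and compound in 0.02% NP-40/PBS pH 7.2, in duplicate. Complex precipitated with ice-cold 20% BSA plus 20% PEG-8000 and centrifuged; pellet counted by γ-counter. Ki calculated from inhibition of binding.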

Experiment [2] addresses Insulin-like growth factor-binding protein 5 (Homo sapiens, UniProt P24593). The experiment is described as follows: The compound was tested for binding affinity against Insulin-like growth factor binding protein 5. The method, boiled down: (§1)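 Human IGFBP-1, -2, -4, -5 or -6 expressed in Sf9 insect cells (baculovirus), purified on hIGF-II affinity column then reversed-phase HPLC. 0.5 pmol binding protein incubated with [125I]hIGF-I (30,000 cpm) and increasing compound concentrations, 2 h at room temperature, in 0.02% NP-40/PBS pH 7.2, in duplicate. Complex precipitated with BSA/PEG; pellet radioactivity counted to give dose–response curves.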

Experiment [3] addresses T1, Insulin-like growth factor-binding protein 4 (Homo sapiens, UniProt P22692).
T1 sequence (P22692 whole entry): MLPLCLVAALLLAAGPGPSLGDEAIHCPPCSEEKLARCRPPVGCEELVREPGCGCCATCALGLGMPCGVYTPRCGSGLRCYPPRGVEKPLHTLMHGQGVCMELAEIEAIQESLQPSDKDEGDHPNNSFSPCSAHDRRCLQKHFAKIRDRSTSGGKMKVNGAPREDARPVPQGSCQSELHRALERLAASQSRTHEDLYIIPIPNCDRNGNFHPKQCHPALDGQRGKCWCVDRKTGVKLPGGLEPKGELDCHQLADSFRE
The experiment is described as follows: The compound was tested for binding affinity against Insulin-like growth factor binding protein 4. The method, boiled down:
as §1

The target of experiment [4] is T2, Insulin-like growth factor-binding protein 2 (Homo sapiens, UniProt P18065).
T2 sequence (P18065 whole entry): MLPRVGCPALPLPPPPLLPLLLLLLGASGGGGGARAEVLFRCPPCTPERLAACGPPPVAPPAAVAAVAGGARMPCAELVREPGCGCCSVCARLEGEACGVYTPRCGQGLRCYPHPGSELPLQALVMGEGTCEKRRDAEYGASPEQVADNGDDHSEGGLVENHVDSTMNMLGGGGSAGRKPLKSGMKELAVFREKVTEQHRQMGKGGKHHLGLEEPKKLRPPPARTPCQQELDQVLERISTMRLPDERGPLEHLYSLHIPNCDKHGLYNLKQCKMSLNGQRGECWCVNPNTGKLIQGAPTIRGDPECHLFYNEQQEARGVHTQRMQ
The experiment is described as follows: The compound was tested for binding affinity against insulin-like growth factor binding protein 2. The method, boiled down: as §1

Experiment [5] has as its target T3, Insulin-like growth factor-binding protein 1 (Homo sapiens, UniProt P08833).
T3 sequence (P08833 whole entry): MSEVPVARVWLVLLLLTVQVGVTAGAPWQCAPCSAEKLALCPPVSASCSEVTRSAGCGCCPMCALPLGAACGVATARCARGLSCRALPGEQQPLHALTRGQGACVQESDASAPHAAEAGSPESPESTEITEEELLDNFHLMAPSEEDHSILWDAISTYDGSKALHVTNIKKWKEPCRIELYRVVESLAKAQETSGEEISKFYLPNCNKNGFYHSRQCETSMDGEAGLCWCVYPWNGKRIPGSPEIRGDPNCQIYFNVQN
Briefly: The compound was tested for binding affinity against insulin-like growth factor binding protein 1. A digest of the protocol: as §1

Experiment [6] deals with T4, Insulin-like growth factor-binding protein 6 (Homo sapiens, UniProt P24592).
T4 sequence (P24592 whole entry): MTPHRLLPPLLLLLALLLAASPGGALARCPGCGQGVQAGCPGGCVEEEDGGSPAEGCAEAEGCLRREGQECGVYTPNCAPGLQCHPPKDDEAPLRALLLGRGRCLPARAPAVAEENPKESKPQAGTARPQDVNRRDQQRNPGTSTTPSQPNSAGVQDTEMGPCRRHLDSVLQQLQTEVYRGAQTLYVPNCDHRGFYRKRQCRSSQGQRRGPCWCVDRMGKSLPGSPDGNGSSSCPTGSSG
Briefly: The compound was tested for binding affinity against Insulin-like growth factor binding protein 6. A digest of the protocol: as §1

Insulin-like growth factor-binding protein 3, sequence (P17936 whole entry): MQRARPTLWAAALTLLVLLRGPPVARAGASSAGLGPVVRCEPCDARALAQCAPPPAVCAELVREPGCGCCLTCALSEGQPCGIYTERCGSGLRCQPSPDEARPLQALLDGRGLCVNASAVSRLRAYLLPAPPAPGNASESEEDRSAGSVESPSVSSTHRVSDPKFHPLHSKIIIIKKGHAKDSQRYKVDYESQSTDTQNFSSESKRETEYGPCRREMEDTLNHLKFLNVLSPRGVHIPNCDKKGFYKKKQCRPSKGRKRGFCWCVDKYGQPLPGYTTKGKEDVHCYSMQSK
Insulin-like growth factor-binding protein 5, sequence (P24593 whole entry): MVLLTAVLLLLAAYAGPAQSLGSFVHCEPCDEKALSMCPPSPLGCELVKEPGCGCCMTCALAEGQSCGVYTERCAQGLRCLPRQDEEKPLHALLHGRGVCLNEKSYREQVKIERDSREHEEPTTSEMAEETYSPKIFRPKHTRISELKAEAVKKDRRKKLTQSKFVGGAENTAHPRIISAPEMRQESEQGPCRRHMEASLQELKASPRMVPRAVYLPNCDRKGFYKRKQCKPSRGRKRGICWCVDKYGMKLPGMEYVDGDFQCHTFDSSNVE

Usually Ki stands for a dissociation constant, usually derived from enzyme kinetics or from competition with a known ligand. Regarding `CCOC(=O)c1cc2cc(OC)c(OC)cc2c(C(=O)c2ccc(OC)c(OC)c2)n1`, in experiment [1], the inhibition constant Ki was over 10000 nM.
Still for that read-out and setting: with `O=C(O)c1cc2cc(O)c(O)cc2c(C(=O)c2ccc3ccccc3c2)n1` the figure was 13 nM; with `Oc1cc2cc(O)c(O)cc2c(Cc2ccc(O)c(O)c2)n1`, 29 nM; with `COc1ccc(C(=O)c2nc(C(=O)O)cc3cc(OC)c(OC)cc23)cc1O`, over 10000 nM.
In experiment [1], `O=C(O)c1cc2cc(O)c(O)cc2c(C(=O)c2ccc3c(c2)OCO3)n1` came in with a Ki of 70 nM.
Still for that read-out and setting: with `O=C(c1ccc(O)c(O)c1)c1nccc2cc(O)c(O)cc12` the figure was 58 nM.
Same read-out and setting: with `COc1cc2c(C(=O)c3ccc(O)c(O)c3)nc(C(=O)O)cc2c(Br)c1O` the figure was 70 nM.
Same read-out and setting: with `COc1ccc(C(=O)c2[nH]c(=O)cc3cc(OC)c(OC)cc23)cc1OC` the figure was over 10000 nM; with `O=C(O)c1cc2cc(O)c(O)cc2c(C(=O)c2cccc3ccccc23)n1`, 27 nM; with `COc1cc2cc(C(=O)O)nc(C(=O)c3ccc(O)c(O)c3)c2c(Br)c1O`, 140 nM.
Take `O=C(c1ccc(O)c(O)c1)c1nc(O)cc2cc(O)c(O)cc12`: the inhibition constant Ki in experiment [2] was found to be 20.9 nM; in experiment [3], 6.23 nM; in experiment [4] it was 17.1 nM; in experiment [5], 34.2 nM; in experiment [1], 28 nM; in experiment [6], 84.6 nM.
The compound `COc1cc2cc(C(=O)O)nc(C(=O)c3ccc(O)c(O)c3)c2cc1OC` showed a Ki in experiment [1] of over 10000 nM.
`O=C(O)c1cc2cc(O)c(O)cc2c(Cc2ccc(O)c(O)c2)n1` gave an inhibition constant Ki in experiment [1] of 7.5 nM.
The same measure, in the same setting: the figure for `O=C(O)c1cc2cc(O)c(O)cc2c(C(=O)c2ccc(Cl)cc2Cl)n1` is 44 nM; for `COc1ccc(C(=O)c2nc(C(=O)O)cc3cc(OC)c(O)cc23)cc1O` it is 320 nM.
Take `O=C(O)c1cc2cc(O)c(O)cc2c(C(=O)c2ccc(O)c(O)c2)n1`: the Ki in experiment [2] came out at 5.2 nM; in experiment [3] it was 1.04 nM; in experiment [4], 2.07 nM; in experiment [5], 5.07 nM; in experiment [1], 5.6 nM; in experiment [6] it was 23.6 nM.
